According to paper PMC7935732 (Targeted Oncology, 2021):
Marks after values point to notes of the source that are not given here.

Key:
[1] = system: Chinese patients with advanced and/or metastatic cancers; experiment: Safety and tolerability; assay type: in vivo, human
Method in brief: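 Safety set: all patients with ≥ 1 dose. Patient-reported AEs were collected during treatment; chemistry, hematology and urinalysis were done at protocol time points. Laboratory and non-laboratory AEs were graded by CTCAE v4.0 and summarized by cohort.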

[2] = Plasma pharmacokinetics, LC-MS/MS, non-compartmental analysis; assay type: in vivo, human; details: for CL/F / RAUC (accumulation ratio for AUC0–12): abemaciclib, geometric mean (% CV); for half-life / Cmax / AUC(0-inf) / AUC(0-t) / Vd/F: human, plasma; for Cmax: Mean abemaciclib Cmax
Method in brief: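 Oral test compound, 150 or 200 mg. Plasma was sampled at 1–72 h after a single dose (Cycle 1 Day 1) and at 1–24 h after twice-daily dosing (Day 31), with doses held during sampling. Parent and two major active metabolites were measured by validated LC-MS/MS. Non-compartmental analysis; total active analytes summed. RAUC compares steady-state AUC0–12 with single-dose values. Descriptive statistics by dose.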

CDK 4 = details: in vitro; cited from earlier work

CCN1CCN(Cc2ccc(Nc3ncc(F)c(-c4cc(F)c5nc(C)n(C(C)C)c5c4)n3)nc2)CC1 [abemaciclib]
Hyponatraemia TEAE ([1]; Grade 4, 150 mg (n = 12)): 0 n (%) | Leukopenia (white blood cell count decreased) TEAE ([1]; Grade 4, 150 mg (n = 12)): 0 n (%) | Lung infection TEAE ([1]; Grade 4, 150 mg (n = 12)): 0 n (%) | Malaise TEAE ([1]; Grade 4, 150 mg (n = 12)): 0 n (%) | Muscular weakness TEAE ([1]; Grade 4, 150 mg (n = 12)): 0 n (%) | Neutropenia (neutrophil count decreased) TEAE ([1]; Grade 4, 150 mg (n = 12)): 0 n (%) | Patients with ≥ 1 TEAE of Grade ≥ 3 ([1]; Grade 4, 150 mg (n = 12)): 1 (8.3) n (%) | Thrombocytopenia (platelet count decreased) TEAE ([1]; Grade 4, 150 mg (n = 12)): 1 (8.3) n (%) | Vomiting TEAE ([1]; Grade 4, 150 mg (n = 12)): 1 (8.3) n (%) | Anemia TEAE ([1]; Grade 4, 200 mg (n = 13)): 0 n (%) | Blood bilirubin increased TEAE ([1]; Grade 4, 200 mg (n = 13)): 0 n (%) | Diarrhea TEAE ([1]; Grade 4, 200 mg (n = 13)): 0 n (%) | Embolism TEAE ([1]; Grade 4, 200 mg (n = 13)): 3 (23.1) n (%) | Hyponatraemia TEAE ([1]; Grade 4, 200 mg (n = 13)): 0 n (%) | Leukopenia (white blood cell count decreased) TEAE ([1]; Grade 4, 200 mg (n = 13)): 0 n (%) | Lung infection TEAE ([1]; Grade 4, 200 mg (n = 13)): 0 n (%) | Malaise TEAE ([1]; Grade 4, 200 mg (n = 13)): 0 n (%) | Muscular weakness TEAE ([1]; Grade 4, 200 mg (n = 13)): 0 n (%) | Neutropenia (neutrophil count decreased) TEAE ([1]; Grade 4, 200 mg (n = 13)): 0 n (%) | Patients with ≥ 1 TEAE of Grade ≥ 3 ([1]; Grade 4, 200 mg (n = 13)): 3 (23.1) n (%) | Thrombocytopenia (platelet count decreased) TEAE ([1]; Grade 4, 200 mg (n = 13)): 0 n (%) | Vomiting TEAE ([1]; Grade 4, 200 mg (n = 13)): 0 n (%) | Anemia TEAE ([1]; Grade 4, Total (n = 25)): 0 n (%) | Blood bilirubin increased TEAE ([1]; Grade 4, Total (n = 25)): 0 n (%) | Diarrhea TEAE ([1]; Grade 4, Total (n = 25)): 0 n (%) | Hyponatraemia TEAE ([1]; Grade 4, Total (n = 25)): 0 n (%) | Leukopenia (white blood cell count decreased) TEAE ([1]; Grade 4, Total (n = 25)): 0 n (%) | Lung infection TEAE ([1]; Grade 4, Total (n = 25)): 0 n (%) | Malaise TEAE ([1]; Grade 4, Total (n = 25)): 0 n (%) | Muscular weakness TEAE ([1]; Grade 4, Total (n = 25)): 0 n (%) | Neutropenia (neutrophil count decreased) TEAE ([1]; Grade 4, Total (n = 25)): 0 n (%) | Patients with ≥ 1 TEAE of Grade ≥ 3 ([1]; Grade 4, Total (n = 25)): 4 (16.0) n (%) | Thrombocytopenia (platelet count decreased) TEAE ([1]; Grade 4, Total (n = 25)): 1 (4.0) n (%) | Vomiting TEAE ([1]; Grade 4, Total (n = 25)): 1 (4.0) n (%) | Alanine aminotransferase increased, TEAE any grade ([1]; Total (n = 25)): 7 (28.0) n (%) | Anemia, TEAE any grade ([1]; Total (n = 25)): 12 (48.0) n (%) | Bilirubin increased, TEAE any grade ([1]; Total (n = 25)): 5 (20.0) n (%) | Blood creatinine increased, TEAE any grade ([1]; Total (n = 25)): 14 (56.0) n (%) | Cough, TEAE any grade ([1]; Total (n = 25)): 8 (32.0) n (%) | Decreased appetite, TEAE any grade ([1]; Total (n = 25)): 15 (60.0) n (%) | Diarrhea, TEAE any grade ([1]; Total (n = 25)): 20 (80.0) n (%) | Leukopenia (white blood cell count decreased), TEAE any grade ([1]; Total (n = 25)): 16 (64.0) n (%) | Localized edema, TEAE any grade ([1]; Total (n = 25)): 5 (20.0) n (%) | Malaise, TEAE any grade ([1]; Total (n = 25)): 13 (52.0) n (%) | Nausea, TEAE any grade ([1]; Total (n = 25)): 9 (36.0) n (%) | Neutropenia (neutrophil count decreased), TEAE any grade ([1]; Total (n = 25)): 19 (76.0) n (%) | Patients with ≥ 1 TEAE (any grade) ([1]; Total (n = 25)): 25 (100.0) n (%) | Thrombocytopenia (platelet count decreased), TEAE any grade ([1]; Total (n = 25)): 11 (44.0) n (%) | Vomiting, TEAE any grade ([1]; Total (n = 25)): 8 (32.0) n (%) | Discontinuation of study treatment due to diarrhea or neutropenia ([1]; all treated patients): No patient discontinued | ECG data or vital signs findings ([1]; all treated patients): No clinically meaningful findings | Febrile neutropenia ([1]; all treated patients): No febrile neutropenia was reported | Diarrhea Grade 4 or 5 ([1]; all treated patients (n = 25)): not reported | Diarrhea of Grade 3 ([1]; all treated patients (n = 25)): 4 patients | Patients reporting at least one TEAE of any grade ([1]; all treated patients (n = 25)): 100% | Patients who died on treatment due to AE (respiratory failure) ([1]; all treated patients (n = 25)): 4.0% | Patients who discontinued treatment due to AEs ([1]; all treated patients (n = 25)): 16% | Patients with TEAE of Grade 4 in severity ([1]; all treated patients (n = 25)): 16.0% | Thrombocytopenia TEAE of Grade ≥ 3 ([1]; all treated patients (n = 25)): 24% | Neutropenia TEAE of Grade ≥ 3 ([1]; all treated patients (n = 25), all Grade 3): 32% | Patients reporting serious adverse events (SAEs) ([1]; in total (n = 25)): 24.0% | Patients with 3 or more episodes of diarrhea ([1]; of the 20 patients experiencing diarrhea): 7 patients | CL/F ([2]; single oral dose 150 mg (C1D1), N 12): 22.1 (63) L/h | CL/F ([2]; single oral dose 200 mg (C1D1), N 13): 26.4 (74) L/h | RAUC (accumulation ratio for AUC0–12) ([2]; steady state (C1D31) 150 mg every 12 h, n = 5): 1.57 (106)^b | RAUC (accumulation ratio for AUC0–12) ([2]; steady state (C1D31) 200 mg every 12 h, N 10): 2.10 (69) | half-life ([2]; oral, 200 mg): ~24 h | Cmax ([2]; oral, 200 mg, after multiple doses of 150 or 200 mg): 260 to 320 ng/mL | Cmax ([2]; oral, after a single dose): 200 ng/mL | AUC(0-inf) ([2]; po, 150 mg): 6790 ng·h/mL | AUC(0-t) ([2]; po, 150 mg): 1700 ng·h/mL | Vd/F ([2]; po, 150 mg): 767 L | half-life ([2]; po, 150 mg): 22.4 h | AUC(0-inf) ([2]; po, 200 mg): 7580 ng·h/mL | AUC(0-t) ([2]; po, 200 mg): 1740 ng·h/mL | Vd/F ([2]; po, 200 mg): 955 L | half-life ([2]; po, 200 mg): 22.8 h | Greater potency against CDK 4 than against CDK 6 (CDK 4): 14 times
